The values that follow come from ChEMBL document CHEMBL3351676, “Polyyne hybrid compounds from Notopterygium incisum with peroxisome proliferator-activated receptor gamma agonistic effects” (J Nat Prod, 2014).

Calls of active or inactive are those of the source. The calls are words filed in the database; no cut-off is given here.

The subject of assay [1] is RAW264.7. The experiment in a line: Inhibition of LPS and IFNgamma-induced nitric oxide production in mouse RAW264.7 cells incubated for 16 hrs by Griess assay. The assay is classed as functional, cell-based. Put shortly:
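RAW 264.7 macrophages stimulated with LPS plus IFN-γ to induce iNOS. Compounds dissolved in DMSO and diluted in PBS. Nitrite in supernatants measured by Griess assay against a sodium nitrite standard curve after 16 h. Activity expressed relative to LPS/IFN-γ/0.1% DMSO control; L-NMMA as positive control. Eight concentrations, at least three independent experiments, each in duplicate.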

Assay [2] deals with T1, Peroxisome proliferator-activated receptor gamma (Homo sapiens) (UniProt P37231).
T1 sequence (whole entry): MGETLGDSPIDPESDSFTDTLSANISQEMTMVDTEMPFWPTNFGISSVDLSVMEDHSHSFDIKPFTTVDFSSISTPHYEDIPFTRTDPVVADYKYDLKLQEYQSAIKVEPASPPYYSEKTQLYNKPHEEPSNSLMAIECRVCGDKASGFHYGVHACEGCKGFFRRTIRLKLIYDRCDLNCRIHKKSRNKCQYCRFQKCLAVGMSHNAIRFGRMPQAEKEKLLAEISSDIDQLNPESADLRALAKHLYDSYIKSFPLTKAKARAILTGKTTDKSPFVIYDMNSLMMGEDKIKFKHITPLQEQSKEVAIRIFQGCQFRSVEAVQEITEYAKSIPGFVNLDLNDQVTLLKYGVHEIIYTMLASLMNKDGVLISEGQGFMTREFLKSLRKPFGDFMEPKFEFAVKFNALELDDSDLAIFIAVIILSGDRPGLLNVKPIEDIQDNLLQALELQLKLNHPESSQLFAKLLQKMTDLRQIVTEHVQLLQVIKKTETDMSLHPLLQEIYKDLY
Nature of the assay: Agonist activity at human PPARgamma expressed in HEK293 cells assessed as induction of receptor activation at 10 uM incubated for 18 hrs by luciferase reporter gene assay relative to untreated control. The assay is classed as cell-based. The procedure, abridged: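 HEK-293 cells in DMEM with 10% FBS, transfected by calcium phosphate with human PPARγ1 plasmid, tk-PPREx3-luc reporter and pEGFP-N1. After 6 h, replated in phenol-red-free DMEM with charcoal-stripped FBS. Treated 18 h; DMSO ≤0.1% as solvent control. Firefly luciferase luminescence normalized to EGFP fluorescence per well.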

As for `C=C[C@H](C#CC#C[C@@H](O)/C=C\CCCCCCC)O[C@]1(C)CCC[C@]2(C)CC[C@@H](C(C)(C)O)C[C@H]21`, the inhibition entry in assay [1] was “inactive”.
As for `C=C[C@@H](O)C#CC#C[C@H](/C=C\CCCCCCC)O[C@]1(C)CC[C@@H](O)[C@]2(C)CC[C@@H](C(C)C)[C@@H](O)[C@H]21`, the outcome in assay [2] was inactive. The inhibition entry in assay [1] is “inactive”.
Regarding `C=C[C@@H](O)C#CC#C[C@H](/C=C\CCCCCCC)O[C@]1(C)CCC[C@]2(C)CC[C@@H](C(C)(C)O)C[C@H]21`, the inhibition result in assay [1] was “inactive”.
With `C=C[C@H](C#CC#C[C@@H](O)/C=C\CCCCCCC)O[C@]1(C)CC[C@@H](C(C)C)[C@@H](O)[C@@H]2[C@@](C)(O)CC[C@]21O`, in assay [2], the outcome was inactive. For the same molecule, the inhibition result in assay [1] was “inactive”.
Consider `C=C[C@@H](O)C#CC#C[C@H](/C=C\CCCCCCC)O[C@]1(C)CC[C@@H](C(C)C)[C@@H](O)[C@@H]2[C@@](C)(O)CC[C@]21O`, for which, in assay [2], the outcome was inactive. Besides, the inhibition entry in assay [1] was “inactive”.
For the molecule `C=C[C@H](C#CC#C[C@@H](O)/C=C\CCCCCCC)O[C@]1(C)CC[C@@H](O)[C@]2(C)CC[C@H](C(C)C)[C@H](O)[C@H]21`, in assay [2], the outcome was inactive. In addition, the inhibition entry in assay [1] was “inactive”.
As for `C=C[C@@H](O)C#CC#C[C@H](/C=C\CCCCCCC)O[C@]1(C)CC[C@@H](O)[C@]2(C)CC[C@H](C(C)C)[C@H](O)[C@H]21`, the result in assay [2] was inactive. For the same molecule, the inhibition result in assay [1] is “inactive”.
In the case of `C=C[C@H](C#CC#C[C@@H](O)/C=C\CCCCCCC)O[C@]1(C)CC[C@@H](O)[C@]2(C)CC[C@@H](C(C)C)[C@@H](O)[C@H]21`, the inhibition result in assay [1] was “inactive”.
Take `C=C[C@@H](O)C#Cc1c2c(cc3cc(OC)c(O)cc13)CO[C@H]2/C=C\CCCCCCC`: in assay [2], the outcome was inactive. Besides, the inhibition result in assay [1] is “inactive”.
In the case of `C=C[C@H]1OCc2cc3cc(OC)c(O)cc3c(C#C[C@@H](O)/C=C\CCCCCCC)c21`, the inhibition result in assay [1] is “inactive”.
